Assay results reported in ChEMBL document CHEMBL1157871, “Synthesis and preliminary evaluation of peptidomimetic inhibitors of human beta-secretase” (Eur J Med Chem, 2010).

What was measured:
[1] = biological target: T1, Beta-secretase 1 (Homo sapiens, UniProt P56817); assay: Inhibition of human recombinant BACE1 using fluorescent peptide substrate at 10 ug/ml after 5 mins
In short: (§1)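 FRET assay using a peptide substrate carrying a fluorophore and quencher on either side of a β-secretase cleavage site. Recombinant human BACE-1 was diluted in 0.1 M sodium acetate (pH 4.0) and added to the samples, then shaken 5 min. Fluorogenic Peptide Substrate IV in the same buffer was added and shaken 5 min. Read-out: ex 320 nm/em 405 nm; activity taken as ΔF/min relative to standard.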

[2] = biological target: T1, Beta-secretase 1; assay: Inhibition of human recombinant BACE1 using fluorescent peptide substrate after 5 mins; in short: as §1

T1 sequence (P56817 whole entry): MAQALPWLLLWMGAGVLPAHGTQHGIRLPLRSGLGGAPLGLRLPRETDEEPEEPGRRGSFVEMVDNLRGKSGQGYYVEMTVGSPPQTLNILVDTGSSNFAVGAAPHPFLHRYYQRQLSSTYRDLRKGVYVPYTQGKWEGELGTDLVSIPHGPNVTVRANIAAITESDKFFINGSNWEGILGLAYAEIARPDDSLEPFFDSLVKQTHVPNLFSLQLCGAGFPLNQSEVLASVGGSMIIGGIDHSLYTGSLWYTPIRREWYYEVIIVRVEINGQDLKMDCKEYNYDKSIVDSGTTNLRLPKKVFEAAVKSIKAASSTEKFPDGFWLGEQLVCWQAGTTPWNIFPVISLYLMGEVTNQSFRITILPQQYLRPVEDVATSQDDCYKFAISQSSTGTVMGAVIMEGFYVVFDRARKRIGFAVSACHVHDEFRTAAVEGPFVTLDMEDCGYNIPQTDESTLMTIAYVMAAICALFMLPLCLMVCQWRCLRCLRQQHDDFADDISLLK

| Compound | inhibition [1] [%] | IC50 [2] [µM] |
| --- | --- | --- |
| CC(C)[C@H](NC(=O)OC(C)(C)C)C(=O)N[C@@H](Cc1ccccc1)C(=O)N[C@@H](C(C)C)[C@@H](O)C[C@@H](C)C(=O)NCc1ccccc1 | -1.56 |  |
| CC[C@H](C)[C@H](NC(=O)OC(C)(C)C)C(=O)N[C@@H](Cc1ccccc1)C(=O)N[C@@H](C(C)C)[C@@H](O)C[C@@H](C)C(=O)NCc1ccccc1 | -2.46 |  |
| COc1ccc(C(=O)N[C@@H](Cc2ccc([N+](=O)[O-])cc2)C(=O)N[C@@H](CC(C)C)[C@@H](O)C[C@@H](C)C(=O)NCC(C)C)cc1OC | 18.3 | 3.81 |
| CC(C)[C@H](NC(=O)[C@H](CO)NC(=O)OC(C)(C)C)[C@@H](O)C[C@@H](C)C(=O)NCc1ccccc1 | 50.5 |  |
| CC(C)CNC(=O)[C@H](C)C[C@H](O)[C@H](CC(C)C)NC(=O)[C@H](Cc1ccc([N+](=O)[O-])cc1)NC(=O)c1cccc(Cl)c1 | 25.7 |  |
| CC(C)CNC(=O)[C@H](C)C[C@H](O)[C@H](CC(C)C)NC(=O)[C@H](Cc1ccccc1)NC(=O)c1ccc(Cl)cc1Cl | 20.3 |  |
| CC(C)[C@H](NC(=O)[C@H](Cc1ccccc1)NC(=O)OC(C)(C)C)[C@@H](O)C[C@@H](C)C(=O)NCc1ccccc1 | 23 |  |
| CC(C)CNC(=O)[C@H](C)C[C@H](O)[C@@H](NC(=O)[C@H](Cc1ccccc1)NC(=O)OC(C)(C)C)C(C)C | 25.8 |  |
| CC(C)CNC(=O)[C@H](C)C[C@H](O)[C@H](CC(C)C)NC(=O)[C@H](Cc1ccc([N+](=O)[O-])cc1)NC(=O)/C=C/c1ccccc1 | 37.2 |  |
| CC(C)CNC(=O)[C@H](C)C[C@H](O)[C@H](CC(C)C)NC(=O)[C@H](Cc1ccccc1)NC(=O)c1cccc2ccccc12 | -0.1 | 4.67 |
| CC(C)CNC(=O)[C@H](C)C[C@H](O)[C@H](CC(C)C)NC(=O)[C@H](Cc1ccc([N+](=O)[O-])cc1)NC(=O)c1ccc(Cl)cc1Cl | 22.2 | 4.24 |
| CC(C)CNC(=O)[C@H](C)C[C@H](O)[C@H](CC(C)C)NC(=O)[C@H](Cc1ccccc1)NC(=O)c1ccc2c(c1)OCO2 | 16.2 | 8.07 |
| CC(C)CNC(=O)[C@H](C)C[C@H](O)[C@H](CC(C)C)NC(=O)[C@H](Cc1ccccc1)NC(=O)c1ccc([N+](=O)[O-])cc1 | 1.47 | 15.7 |
| COc1ccc(CC(=O)N[C@@H](CO)C(=O)N[C@@H](CC(C)C)[C@@H](O)C[C@@H](C)C(=O)NCc2ccccc2)cc1 | 25.1 |  |
| CC(C)CNC(=O)[C@H](C)C[C@H](O)[C@H](CC(C)C)NC(=O)[C@H](Cc1ccccc1)NC(=O)/C=C/c1ccccc1 | 22.8 |  |
| CC(C)C[C@H](NC(=O)OC(C)(C)C)C(=O)N[C@@H](Cc1ccccc1)C(=O)N[C@@H](CC(C)C)[C@@H](O)C[C@@H](C)C(=O)NCc1ccccc1 | 0.91 |  |

| Compound | inhibition [1] [%] | IC50 [2] [µM] |
| --- | --- | --- |
| CC(C)CNC(=O)[C@H](C)C[C@H](O)[C@H](CC(C)C)NC(=O)[C@H](Cc1ccccc1)NC(=O)/C=C/c1ccc(C(F)(F)F)cc1 | 59.7 | 19.5 |
| CC(C)CNC(=O)[C@H](C)C[C@H](O)[C@H](CC(C)C)NC(=O)[C@H](Cc1ccccc1)NC(=O)c1cccc(Cl)c1 | 16.9 |  |
| CC(C)CNC(=O)[C@H](C)C[C@H](O)[C@H](CC(C)C)NC(=O)[C@H](Cc1ccc([N+](=O)[O-])cc1)NC(=O)/C=C/c1ccc(C(F)(F)F)cc1 | 0.13 | 3.79 |
| CC(C)CNC(=O)[C@H](C)C[C@H](O)[C@H](CC(C)C)NC(=O)[C@H](Cc1ccccc1)NC(=O)[C@@H](NC(=O)OC(C)(C)C)C(C)C | -2.37 |  |
| CC(C)CNC(=O)[C@H](C)C[C@H](O)[C@H](CC(C)C)NC(=O)[C@H](Cc1ccccc1)NC(=O)[C@H](CC(C)C)NC(=O)OC(C)(C)C | 54.6 | 2.31 |
| CC[C@H](C)[C@H](NC(=O)OC(C)(C)C)C(=O)N[C@@H](Cc1ccccc1)C(=O)N[C@@H](CC(C)C)[C@@H](O)C[C@@H](C)C(=O)NCC(C)C | -0.71 |  |
| CC(C)CNC(=O)[C@H](C)C[C@H](O)[C@@H](NC(=O)[C@H](Cc1ccc([N+](=O)[O-])cc1)NC(=O)OC(C)(C)C)C(C)C | 30.1 |  |
| CC(C)CNC(=O)[C@H](C)C[C@H](O)[C@H](CC(C)C)NC(=O)[C@H](Cc1ccc([N+](=O)[O-])cc1)NC(=O)c1cc([N+](=O)[O-])cc([N+](=O)[O-])c1 | 7.61 |  |
| CC(C)CNC(=O)[C@H](C)C[C@H](O)[C@H](CC(C)C)NC(=O)[C@H](Cc1ccc([N+](=O)[O-])cc1)NC(=O)c1ccc2c(c1)OCO2 | 40.3 |  |
| COc1ccc(C(=O)N[C@@H](Cc2ccccc2)C(=O)N[C@@H](CC(C)C)[C@@H](O)C[C@@H](C)C(=O)NCC(C)C)cc1OC | 14.7 |  |
| CC(C)CNC(=O)[C@H](C)C[C@H](O)[C@H](CC(C)C)NC(=O)[C@H](Cc1ccc([N+](=O)[O-])cc1)NC(=O)c1ccc([N+](=O)[O-])cc1 | 10.5 | 2.64 |
| CC(C)C[C@H](NC(=O)[C@H](CO)NC(=O)/C=C/c1ccc(C(F)(F)F)cc1)[C@@H](O)C[C@@H](C)C(=O)NCc1ccccc1 | 16.4 |  |
| CC(C)CNC(=O)[C@H](C)C[C@H](O)[C@H](CC(C)C)NC(=O)[C@H](Cc1ccc([N+](=O)[O-])cc1)NC(=O)c1cccc2ccccc12 | -4.43 |  |
| CC(C)CNC(=O)[C@H](C)C[C@H](O)[C@H](CC(C)C)NC(=O)[C@H](Cc1ccccc1)NC(=O)c1ccccc1 | 11.2 | 6.93 |
| CC(C)CNC(=O)[C@H](C)C[C@H](O)[C@H](CC(C)C)NC(=O)[C@H](Cc1ccccc1)NC(=O)c1cc([N+](=O)[O-])cc([N+](=O)[O-])c1 | 0.91 |  |
